In brackets after ≈: the same amount, converted by molar mass. Activity calls are given as the source filed them. The calls are words filed in the database; no cut-off is given here.
Experiments:
[1] = Solubility in 0.01N HCl; format: physicochemical
How it was run: (§1)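 Thermodynamic solubility determined in a high-throughput automated format; media 0.01 N HCl, PBS and simulated intestinal fluid.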

[2] = Volume of distribution at steady state in monkey at 1 mg/kg, iv; format: ADME, organism-based, Macaca mulatta; design: dose 1 mg/kg, route intravenous; conditions: rhesus monkey, in vivo, read-out: Vss
How it was run: (§2)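 Fed male animals given 1 mg/kg intravenously in 80% PEG-400/H₂O.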

Rattus norvegicus [3] = species: Rattus norvegicus; assay: Plasma concentration in rat with capsaicin-evoked paw flinching; format: ADME, organism-based; conditions: in vivo
[4] = AUC (0-inf) in Sprague-Dawley rat at 5 mg/kg, po up to 8 hrs; format: ADME, organism-based; design: time infinity, dose 5 mg/kg, route oral; conditions: plasma
How it was run: (§3)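 Fasted male Sprague-Dawley rats given 5 mg/kg orally as a suspension in 5% Tween 80/Oraplus; plasma sampled up to 8 h.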

[5] = Volume of distribution in Sprague-Dawley rat at 1 mg/kg, iv up to 6 hrs; format: ADME, organism-based; design: dose 1 mg/kg, route intravenous; conditions: in vivo, read-out: Vss
[6] = Oral bioavailability in dog at 3 mg/kg; format: ADME, organism-based, Canis lupus familiaris; conditions: in vivo
How it was run: (§4)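 Fasted male animals dosed orally at 3 mg/kg, vehicle 10% Pluronic F108 in either Oraplus or H₂O.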

[7] = Oral bioavailability in Sprague-Dawley rat at 5 mg/kg; format: ADME, organism-based; conditions: in vivo; how it was run: as §3
Rattus norvegicus [8] = species: Rattus norvegicus; assay: Reduction of thermal hyperalgesia in rat model of CFA-induced inflammation in assessed as minimum effective dose; format: functional; conditions: read-out: MED
How it was run: (§5)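 Complete Freund's adjuvant injected to induce inflammatory thermal hyperalgesia in rats; oral dose-response, minimum effective dose determined, with corresponding plasma level measured.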

[9] = Clearance in Sprague-Dawley rat at 1 mg/kg, iv after 72 hrs; format: ADME, organism-based; design: dose 1 mg/kg, route intravenous; conditions: in vivo
[10] = Clearance in dog at 1 mg/kg, iv; format: ADME, organism-based, Canis lupus familiaris; design: dose 1 mg/kg, route intravenous; conditions: in vivo; how it was run: as §2
[11] = Half life in monkey at 1 mg/kg, iv; format: ADME, organism-based, Macaca mulatta; design: dose 1 mg/kg, route intravenous; conditions: rhesus monkey, in vivo; how it was run: as §2
[12] = Volume of distribution at steady state in dog at 1 mg/kg, iv; format: ADME, organism-based, Canis lupus familiaris; design: dose 1 mg/kg, route intravenous; conditions: in vivo, read-out: Vss; how it was run: as §2
Rattus norvegicus [13] = species: Rattus norvegicus; assay: Plasma concentration in rat model of CFA-induced inflammation; format: ADME, organism-based; conditions: in vivo; how it was run: as §5
[14] = AUC (0 to infinity) in Sprague-Dawley rat at 1 mg/kg, iv up to 6 hrs; format: ADME, organism-based; design: time infinity, dose 1 mg/kg, route intravenous; conditions: plasma
Rattus norvegicus [15] = assay: Suppression of capsaicin-evoked paw flinching in orally dosed rat; format: functional; conditions: po
Rattus norvegicus [16] = assay: Inhibition of capsaicin-induced flinching in rat at 10 mg/kg, po up to 8 hrs; format: functional, organism-based; design: dose 10 mg/kg
How it was run: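 Rats given 10 mg/kg orally; capsaicin-induced flinching challenged at intervals up to 8 h after dosing.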

[17] = Oral bioavailability in monkey at 3 mg/kg; format: ADME, organism-based, Macaca mulatta; conditions: rhesus monkey, in vivo; how it was run: as §4
[18] = Solubility in SIF; format: physicochemical; how it was run: as §1
[19] = Clearance in monkey at 1 mg/kg, iv; format: ADME, organism-based, Macaca mulatta; design: dose 1 mg/kg, route intravenous; conditions: rhesus monkey, in vivo; how it was run: as §2
[20] = Clearance in Sprague-Dawley rat at 1 mg/kg, iv up to 6 hrs; format: ADME, organism-based; design: dose 1 mg/kg, route intravenous; conditions: in vivo
[21] = Half life in Sprague-Dawley rat at 1 mg/kg, iv after 72 hrs; format: ADME, organism-based; design: dose 1 mg/kg, route intravenous; conditions: in vivo
[22] = Volume of distribution at steady state in Sprague-Dawley rat at 1 mg/kg, iv after 72 hrs; format: ADME, organism-based; design: dose 1 mg/kg, route intravenous; conditions: in vivo, read-out: Vss
[23] = Solubility in PBS; format: physicochemical; how it was run: as §1
[24] = Half life in Sprague-Dawley rat at 1 mg/kg, iv; format: ADME, organism-based; design: dose 1 mg/kg, route intravenous; conditions: in vivo
[25] = Half life in dog at 1 mg/kg, iv; format: ADME, organism-based, Canis lupus familiaris; design: dose 1 mg/kg, route intravenous; conditions: in vivo; how it was run: as §2
[26] = target: T1, Transient receptor potential cation channel subfamily V member 1 (Rattus norvegicus, UniProt O35433); assay: Inhibition of rat TRPV1 expressed in CHO cells assessed as capsaicin-induced Ca2+ influx; format: cell-based
T1 sequence (O35433 whole entry): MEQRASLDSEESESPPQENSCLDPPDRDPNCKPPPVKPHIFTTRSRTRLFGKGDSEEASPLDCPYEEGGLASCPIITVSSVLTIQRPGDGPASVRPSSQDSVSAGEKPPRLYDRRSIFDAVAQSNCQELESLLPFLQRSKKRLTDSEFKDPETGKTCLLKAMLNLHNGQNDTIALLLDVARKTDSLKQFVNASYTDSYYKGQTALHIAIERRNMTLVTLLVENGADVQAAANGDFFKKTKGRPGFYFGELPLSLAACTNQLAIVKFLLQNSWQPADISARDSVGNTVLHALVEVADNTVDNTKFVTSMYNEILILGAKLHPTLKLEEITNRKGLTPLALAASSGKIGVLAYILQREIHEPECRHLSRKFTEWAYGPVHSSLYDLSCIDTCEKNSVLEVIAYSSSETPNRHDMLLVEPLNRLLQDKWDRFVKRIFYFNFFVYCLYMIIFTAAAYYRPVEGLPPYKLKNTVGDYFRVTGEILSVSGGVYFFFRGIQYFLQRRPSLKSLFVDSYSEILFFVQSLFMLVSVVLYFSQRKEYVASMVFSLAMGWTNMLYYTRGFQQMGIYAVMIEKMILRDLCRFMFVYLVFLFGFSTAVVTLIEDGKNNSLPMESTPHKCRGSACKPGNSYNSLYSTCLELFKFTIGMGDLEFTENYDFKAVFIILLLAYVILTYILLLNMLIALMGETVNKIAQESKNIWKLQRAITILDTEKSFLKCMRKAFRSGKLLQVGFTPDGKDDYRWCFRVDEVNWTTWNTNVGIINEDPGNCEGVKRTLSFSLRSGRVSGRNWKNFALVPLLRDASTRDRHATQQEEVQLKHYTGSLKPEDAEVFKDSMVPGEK

[27] = target: T1, Transient receptor potential cation channel subfamily V member 1; assay: Inhibition of rat TRPV1 expressed in CHO cells assessed as acid-induced Ca2+ influx; format: cell-based
[28] = AUC (0 to infinity) in Sprague-Dawley rat at 3 mg/kg, po up to 8 hrs; format: ADME, organism-based; design: time infinity, dose 3 mg/kg, route oral; conditions: plasma
How it was run: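 Fasted male Sprague-Dawley rats were given a single oral dose of 3 mg/kg as a suspension in 5% Tween 80/Oraplus. Plasma was sampled for up to 8 h, and AUC0-∞ was reported in ng·h/mL.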

`CC(=O)Nc1nc2c(Oc3cc(N4CCN(Cc5ccccc5)CC4)ncn3)cccc2s1` gave a solubility [1] of at least 200 µg/mL.
Molecule `CC(=O)Nc1nc2c(Oc3cc(N4CCN([C@H](C)c5ccc(F)cc5)CC4)ncn3)cccc2s1` has a Vd [2] of 0.9 L/kg, a Cp (Rattus norvegicus [3]) of 128 ng/mL and an AUC(0-inf) [4] of 3100 ng·h/mL. The Vd [5] was 2.8 L/kg, the bioavailability [6] was 83% and the bioavailability [7] was 51%. For the same molecule, the minimal effective dose (Rattus norvegicus [8]) was 1 mg/kg, the clearance [9] was 13.8 mL/min/kg and the clearance [10] was 40 mL/min/kg. The half-life [11] was 3.2 h, the Vd [12] was 4 L/kg and the Cp (Rattus norvegicus [13]) was 70 ng/mL. For the same molecule, the AUC(0-inf) [14] was 1200 ng·h/mL, the ED50 (Rattus norvegicus [15]) was 1.9 mg/kg and the Activity (Rattus norvegicus [16]) was “Active”. The bioavailability [17] was 12%, the solubility [1] was at least 200 µg/mL and the solubility [18] was 64 µg/mL (≈ 130 µM). For the same molecule, the clearance [19] was 6.67 mL/min/kg, the clearance [20] was 13.3 mL/min/kg and the half-life [21] was 3.8 h. The Vd [22] was 2.6 L/kg, the solubility [23] was 7 µg/mL (≈ 14.2 µM) and the half-life [24] was 2.7 h. For the same molecule, the half-life [25] was 2.7 h.
With `CC(=O)Nc1nc2c(Oc3cc(N4CCN(CC(F)(F)F)CC4)ncn3)cccc2s1` the IC50 [26] was 380 nM, the solubility [1] was at least 200 µg/mL and the IC50 [27] was 120 nM.
In the case of `CC(=O)Nc1nc2c(Oc3cc(N4CCN(c5ccccc5)CC4)ncn3)cccc2s1`, the solubility [1] is reported as 1.5 µg/mL (≈ 3.36 µM) and the clearance [20] is reported as 16.7 mL/min/kg.
For `CC(=O)Nc1nc2c(Oc3cc(N4CCN([C@@H](C)c5ccc(F)cc5)CC4)ncn3)cccc2s1`, the AUC(0-inf) [4] was 2550 ng·h/mL, the Vd [5] was 5.7 L/kg and the bioavailability [7] was 93%. For the same molecule, the AUC(0-inf) [14] was 550 ng·h/mL, the solubility [1] was at least 200 µg/mL and the solubility [18] was 121 µg/mL (≈ 246 µM). For the same molecule, the clearance [20] was 30 mL/min/kg, the solubility [23] was 31 µg/mL (≈ 62.9 µM) and the half-life [24] was 2.5 h.
Work on `CC(=O)Nc1nc2c(Oc3cc(N4CCN(C(C)c5ccc(F)cc5)CC4)ncn3)cccc2s1` (centres undefined) yielded an AUC(0-inf) [4] of 1800 ng·h/mL, a Vd [5] of 2.9 L/kg and a bioavailability [7] of 35%. It also gave an AUC(0-inf) [14] of 1000 ng·h/mL, a solubility [1] of at least 200 µg/mL and a solubility [18] of 34 µg/mL (≈ 69 µM). For the same molecule, the clearance [20] was 18.3 mL/min/kg, the solubility [23] was 5 µg/mL (≈ 10.2 µM) and the half-life [24] was 2.4 h.
In the case of `CCC(c1ccccc1)N1CCN(c2cc(Oc3cccc4sc(NC(C)=O)nc34)ncn2)CC1` (centres undefined), the solubility [1] is reported as at least 200 µg/mL.
`CC(=O)Nc1nc2c(Oc3cc(N4CCN(CCc5ccccc5)CC4)ncn3)cccc2s1` gave a solubility [1] of at least 200 µg/mL.
`CC(=O)Nc1nc2c(Oc3cc(N4CCN(C(c5ccccc5)c5ccccc5)CC4)ncn3)cccc2s1` gave a solubility [1] of 46 µg/mL (≈ 85.7 µM).
For `CC(=O)Nc1nc2c(Oc3cc(N4CCN(C(C)c5ccccc5F)CC4)ncn3)cccc2s1` (centres undefined), the solubility [1] was at least 200 µg/mL and the clearance [20] was 50 mL/min/kg.
With `CC(=O)Nc1nc2c(Oc3cc(N4CCN(C(C)(C)C)CC4)ncn3)cccc2s1` the IC50 [26] was 1500 nM, the solubility [1] was at least 200 µg/mL and the IC50 [27] was over 4000 nM.
`CC(=O)Nc1nc2c(Oc3cc(N4CCN(C(C)C)CC4)ncn3)cccc2s1` showed a solubility [1] of at least 200 µg/mL.
In the case of `CC(=O)Nc1nc2c(Oc3cc(N4CCN(CC(C)(C)C)CC4)ncn3)cccc2s1`, the IC50 [26] is reported as 3 nM, the solubility [1] is reported as at least 200 µg/mL and the IC50 [27] is reported as 5 nM. For the same molecule, the clearance [20] was 25 mL/min/kg.
In the case of `COc1ccc(C(C)N2CCN(c3cc(Oc4cccc5sc(NC(C)=O)nc45)ncn3)CC2)cc1` (centres undefined), the solubility [1] is reported as at least 200 µg/mL.
`CC(=O)Nc1nc2c(Oc3cc(-c4ccc(C(F)(F)F)cc4)ncn3)cccc2s1` [AMG-517] showed an AUC(0-inf) [28] of 12500 ng·h/mL, a Vd [5] of 1.6 L/kg and a bioavailability [7] of 32%. It also gave a solubility [1] of under 1 µg/mL and a solubility [23] of under 1 µg/mL.
Molecule `CC(=O)Nc1nc2c(Oc3cc(N4CCC(C(F)(F)F)CC4)ncn3)cccc2s1` has an IC50 [26] of 330 nM, a solubility [1] of 9 µg/mL (≈ 20.6 µM) and an IC50 [27] of 19 nM.
`CC(=O)Nc1nc2c(Oc3cc(N4CCNCC4)ncn3)cccc2s1` gave an IC50 [26] of over 4000 nM, a solubility [1] of 173 µg/mL (≈ 467 µM) and an IC50 [27] of over 4000 nM.
In the case of `CC(=O)Nc1nc2c(Oc3cc(N4CCN(C(C)c5ccccc5)CC4)ncn3)cccc2s1` (centres undefined), the solubility [1] is reported as at least 200 µg/mL and the clearance [20] is reported as 65 mL/min/kg.
For `CC(=O)Nc1nc2c(Oc3cc(C4=CCC(C(F)(F)F)CC4)ncn3)cccc2s1` (centres undefined), the IC50 [26] was 27 nM, the solubility [1] was 13 µg/mL (≈ 29.9 µM) and the IC50 [27] was 2.4 nM.
Work on `CC(=O)Nc1nc2c(Oc3cc(N4CCN(C(C)c5ccc(C(F)(F)F)cc5)CC4)ncn3)cccc2s1` (centres undefined) yielded an AUC(0-inf) [4] of 120 ng·h/mL, a Vd [5] of 4.5 L/kg and a bioavailability [7] of 3%. For the same molecule, the AUC(0-inf) [14] was 720 ng·h/mL, the IC50 [26] was 5 nM and the solubility [1] was at least 200 µg/mL. The solubility [18] was 121 µg/mL (≈ 223 µM), the IC50 [27] was 1.8 nM and the clearance [20] was 23.3 mL/min/kg. For the same molecule, the solubility [23] was 5 µg/mL (≈ 9.22 µM) and the half-life [24] was 2.7 h.
`CC(=O)Nc1nc2c(Oc3cc(N4CCN(C(C)(C)c5ccccc5)CC4)ncn3)cccc2s1` showed a solubility [1] of at least 200 µg/mL.
`CC(=O)Nc1nc2c(Oc3cc(N4CCN(C(C)c5cccc(F)c5)CC4)ncn3)cccc2s1` (centres undefined) showed a solubility [1] of at least 200 µg/mL and a clearance [20] of 53.3 mL/min/kg.
For `CC(=O)Nc1nc2c(Oc3cc(N4CCOCC4)ncn3)cccc2s1`, the IC50 [26] was over 4000 nM, the solubility [1] was 32 µg/mL (≈ 86.2 µM) and the IC50 [27] was over 4000 nM.
In the case of `CC(=O)Nc1nc2c(Oc3cc(C4CCC(C(F)(F)F)CC4)ncn3)cccc2s1` (centres undefined), the IC50 [26] is reported as 350 nM, the solubility [1] is reported as 5 µg/mL (≈ 11.5 µM) and the IC50 [27] is reported as 10 nM.

Source: ChEMBL document CHEMBL1145460, “Novel vanilloid receptor-1 antagonists: 3. The identification of a second-generation clinical candidate with improved physicochemical and pharmacokinetic properties” (J Med Chem, 2007)
